Screens deposited in PubChem by several laboratories.
Mcl1-Bid inh – Mcl-1/Bid binding inhibitors, primary screen, biochemical, TR-FRET, 1536-well; Induced myeloid leukemia cell differentiation protein Mcl-1 (Homo sapiens), Q07820; TR-FRET Mcl-1/Bid-Dy647 peptide binding; inhibition, % at 21.7 µM; 0.97% of 220,000 active;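 active = compounds that cut the binding signal by more than half at the single screening dose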;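 note: His-tagged Mcl-1 with europium anti-His antibody binding Bid BH3 peptide; 0% = Mcl-1 plus peptide wells and 100% = peptide-only wells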
Target sequence (Q07820 whole entry, looked up): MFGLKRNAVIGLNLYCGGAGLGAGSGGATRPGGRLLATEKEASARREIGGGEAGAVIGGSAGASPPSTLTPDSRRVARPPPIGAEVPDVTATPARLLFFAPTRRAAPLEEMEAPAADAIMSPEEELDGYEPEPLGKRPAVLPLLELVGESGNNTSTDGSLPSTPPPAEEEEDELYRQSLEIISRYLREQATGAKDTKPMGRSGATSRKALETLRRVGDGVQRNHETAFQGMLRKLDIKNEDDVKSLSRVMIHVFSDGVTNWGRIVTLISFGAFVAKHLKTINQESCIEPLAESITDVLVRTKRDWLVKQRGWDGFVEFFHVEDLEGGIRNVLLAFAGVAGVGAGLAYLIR
Calpain2 inh – inhibitors of pig calpain II, primary screen, biochemical, fluorogenic peptide substrate, 1536-well; 0.37% of 220,000 active; purified calpain II, 30 min; inhibition, % at 16 µM; AID 1236, 2008;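 active = inhibition above about 50%, limit read from the data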
Calb biofilm kill – clotrimazole potentiators killing C. albicans biofilm, primary screen, 4-compound mixtures | C. albicans biofilm persisters + clotrimazole, fluorescence viability; primary screen in compound mixtures of four per well | inhibition, % at 7.6 µM | 0.02% of 120,000 active | AID 1242, 2008;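 active = inhibition above 30.3% in the primary screen of four-compound pools, then above 30% when the compound was retested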;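 note: compounds exposed to preformed 24 h biofilms for 48 h; 0% = untreated biofilm control and 100% = clotrimazole plus chlorhexidine kill blank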
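Test system: C. albicans biofilms. Buffer or medium: RPMI/MOPS medium, pH 7.0. Timing: 48 h compound exposure at 37 °C. Technique: Alamar Blue fluorescence. Evaluation: percent inhibition of biofilm viability.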
Bim-Mcl-1 – inhibitors of Bim peptide binding to Mcl-1, primary screen, biochemical, bead-based flow cytometry, multiplex; Induced myeloid leukemia cell differentiation protein Mcl-1 (Homo sapiens), Q07820; Bim peptide-Mcl-1 binding; inhibition, % at 10 µM; 0.1% of 190,000 active; in the data active = inhibition above about 40%;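 note: 0% = no compound tracer wells and 100% = peptide blocker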
Arbovirus inh – antivirals against arbovirus infection, primary screen, cell-based, full library, 10K replicate subset. arbovirus infection cell-based antiviral screen. inhibition, % at 10 µM. 0.37% of 200,000 active. AID 1251, 2008; in the data active = inhibition above about 30%
Mcl1-Noxa inh – Mcl-1/Noxa binding inhibitors, primary screen, biochemical, TR-FRET, 1536-well; Induced myeloid leukemia cell differentiation protein Mcl-1 (Homo sapiens), Q07820; TR-FRET Mcl-1/Noxa peptide binding, 2 h; inhibition, % at 21.7 µM; 1.5% of 220,000 active; AID 1022, 2008;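 active = compounds that cut the protein-peptide binding signal by more than 50% relative to plate controls in a single-dose test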;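 note: His-tagged Mcl-1 with rhodamine Noxa BH3 peptide and terbium anti-His antibody; 0% = Mcl-1 plus Noxa peptide wells and 100% = peptide-only wells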
* hit, by the source's call; i = inactive; . = not tested or not shown. A selection: hits, their analogues and other compounds. The true share with any hit is near 2.8%.

SMILES | Mcl1-Bid inh | Calpain2 inh | Calb biofilm kill | Bim-Mcl-1 | Arbovirus inh | Mcl1-Noxa inh
O=C(NCc1ccco1)c1ccc(N2CCCC2=O)cc1 | -21.0 | -9.2 | . | 11.0 | 8.1 | 12.1
C/C(N)=C(/C#N)C(=O)CSc1nnc(Nc2c(C)cccc2C)s1 | -14.4 | -19.5 | . | -2.0 | 7.3 | 72.4*
O=C(Cc1ccc([N+](=O)[O-])cc1)NCc1ccccn1 | 20.5 | 21.2 | 9.9 | 3.0 | 0.8 | 69.0*
CCn1c(O)c(/C=C2\C=NN=C2c2ccc(C)cc2)sc1=S | -5.5 | 20.9 | 9.1 | -1.0 | -1.5 | 11.4
S=c1[nH]nc(COc2ccccc2)n1C1CCCCC1 | -11.0 | 34.1 | . | -7.0 | 2.1 | 19.9
Cc1ccc(NC(=O)CSc2n[nH]c(=O)n2C2CC2)cc1S(=O)(=O)N1CCOCC1 | -39.9 | 2.8 | 8.6 | 0.0 | 4.4 | 21.6
Nc1cc(S(=O)(=O)N2CCCCC2)ccc1Oc1ccccc1 | -35.6 | 50.7* | 10.7 | 0.0 | 3.0 | -3.2
CN1CCN(c2ncnc3c2[nH]c2ccc(F)cc23)CC1 | -9.9 | -239.8 | . | -5.0 | 17.2 | 37.0
O=C(CN1CCN(Cc2ccccc2)CC1)N/N=C/c1cccs1 | -3.7 | 15.0 | 11.5 | . | . | 2.8
CC1CCN(S(=O)(=O)c2ccc(NC(=O)CSc3nnnn3C)cc2)CC1 | -11.9 | 59.1* | . | 0.0 | -5.8 | 16.5
CS(=O)(=O)c1ccc(C(=O)OCC(=O)NC(=O)C2CCCCC2)cc1[N+](=O)[O-] | -2.9 | -10.7 | 16.4 | 0.0 | 5.4 | 0.0
CCN(CC)C(=O)N1CCN(C)CC1 | 58.9* | 11.2 | . | -1.0 | 4.0 | -34.3
Cc1[nH]c2ccccc2c1/C=N/n1cnnc1 | -28.6 | -0.8 | . | 2.0 | 8.3 | -8.3
COC(=O)c1c(NC(=O)CN2C(=O)NC3(CCC(C(C)(C)C)CC3)C2=O)sc2c1CCCCC2 (stereo not drawn) | -44.6 | -81.4 | 14.0 | -4.0 | 0.9 | -21.7
Cc1c(CCOC(=O)C23CC4CC(CC(C4)C2)C3)sc[n+]1CC#N | -22.7 | -12.2 | 8.8 | 0.0 | -0.7 | -1.0
O=C(Nc1ccc(Cl)c([N+](=O)[O-])c1)c1cnccn1 | -70.3 | -33.8 | -11.7 | -3.0 | 5.6 | 64.2*
CC(C)n1c(O)c(/C=C2\C=NN=C2c2ccccc2)sc1=S | -9.7 | -3.1 | 5.6 | . | . | 66.5*
CC1=CC(=C(C#N)C#N)C=C(C)N1CCC(C)C | -32.5 | -22.4 | 14.8 | 0.0 | 5.5 | -8.8
O=C(O)c1cnc(-c2ccccc2)nc1Sc1ccccc1Cl | -1.6 | -0.9 | . | -2.0 | 42.7* | -2.2
C=CCNC(=S)NCCCCC1NC(=S)N(CC=C)C1=O (stereo not drawn) | -11.3 | 23.3 | 19.0 | 1.0 | -6.8 | 20.7
CCCCCSc1nnc2c(n1)OC(c1cccn1C)N(C(C)=O)c1ccccc1-2 (stereo not drawn) | 97.6* | -3.9 | . | 0.0 | 6.6 | 6.5
Cc1ccc(-n2c(C)nnc2SCC(=O)N2CCc3ccccc3C2)cc1 | -18.9 | -1.4 | 10.0 | -8.0 | 1.0 | -3.9
O=C(O)CCN1C(=O)/C(=C\c2ccncc2)SC1=S | -36.4 | 6.8 | 12.6 | 0.0 | 1.6 | -8.4
CCCCCC(=O)NN1C(=S)N(c2ccc(OC)cc2)C(=O)C1CC(=O)Nc1ccccc1 (stereo not drawn) | -48.9 | -20.6 | 26.3 | . | . | 21.6
CCOC(=O)c1sc(NC(=O)C(C)Sc2nc(N)cc(=O)[nH]2)nc1C (stereo not drawn) | -33.1 | -15.0 | 10.2 | 1.0 | 7.3 | 9.2
SMILES | Mcl1-Bid inh | Calpain2 inh | Calb biofilm kill | Bim-Mcl-1 | Arbovirus inh | Mcl1-Noxa inh
O=C(O)c1ccc(S(=O)(=O)Nc2ccc(O)c(Sc3nc4ccccc4s3)c2)cc1 | -46.2 | -30.1 | 22.1 | 0.0 | 2.6 | 50.8*
CCN(CC)c1ccc(/C=N/N2CCN(Cc3ccccc3)CC2)cc1 | -7.9 | 37.4 | 17.6 | -3.0 | 9.1 | 75.4*
CC(=O)OC(c1nc2ccccc2c(=O)n1C1CC2(OC1=O)c1ccccc1N1C(=O)C(C)(C)N(O)C12)C(C)C (stereo not drawn) | -40.1 | -35.3 | 13.1 | . | . | 17.9
COc1cccc(N2CCN(c3cnc4ccccc4n3)CC2)c1 | -39.5 | -2.5 | 2.8 | -3.0 | 8.0 | 19.9
CCn1c2ccccc2c2cc(/C=N/NC(=O)c3cc(O)cc(O)c3)ccc21 | -13.2 | -84.7 | 8.5 | -2.0 | -12.8 | 63.5*
O=C(NCCc1ccccc1)c1ccc2nc(-c3ccco3)c(-c3ccco3)nc2c1 | 55.8* | -33.2 | . | 8.0 | 0.9 | 103.0*
CN(C)c1nc(N)nc(N(c2ccccc2)c2ccccc2)n1 | 8.4 | -9.0 | . | 0.0 | 2.9 | 0.6
Nc1nc(NCCN2CCOCC2)nc(NCc2ccccc2)c1[N+](=O)[O-] | -5.6 | 7.7 | 20.5 | . | . | 10.3
O=C(Nc1nc2ccc(SC(F)F)cc2s1)c1ccc(NS(=O)(=O)c2ccc(F)c(F)c2)cc1 | 12.8 | -47.1 | 10.3 | -4.0 | -9.4 | 26.3
Cc1c(Cl)cccc1NC(=O)c1cc(-c2ccccc2O)n[nH]1 | -21.9 | 23.8 | . | -1.0 | 30.5* | 27.4
Oc1ccc(F)cc1-c1cc(-c2ccc3c(c2)OCCO3)n[nH]1 | -1.5 | 13.3 | . | -1.0 | 31.5* | 32.3
O=C(OCc1ccc(F)cc1)c1ccc2ccccc2n1 | -6.1 | 24.4 | 6.8 | 1.0 | 13.9 | -1.3
Cc1cc(=O)oc2cc(OCC3CC(c4ccc(N(C)C)cc4)=NO3)ccc12 (stereo not drawn) | 51.9* | -14.9 | . | -1.0 | -15.3 | 28.7
COc1ccc(Cl)cc1NC(=O)c1cc(-c2ccccc2O)n[nH]1 | 0.4 | -1.6 | 9.2 | -3.0 | 70.3* | 23.9
CC(C)CNC(=S)Nc1ccc(Oc2ccccc2)cc1 | -49.5 | 30.0 | 12.1 | -4.0 | -5.5 | 13.4
COc1ccccc1C(=O)O/N=C(/C)c1ccc(N2C(=O)C3CCCCC3C2=O)cc1 (stereo not drawn) | 2.4 | 54.1* | . | -1.0 | -2.2 | 17.7
CC(=O)C1=C(C)NC(SCC(N)=O)=C(C#N)C1c1cccnc1 (stereo not drawn) | 97.5* | -27.9 | . | 2.0 | -1.9 | 32.3
CNC(=O)/C(C#N)=C/c1c(N(Cc2ccccc2)Cc2ccccc2)nc2c(C)cccn2c1=O | 30.4 | 19.6 | 2.4 | 90.0* | -38.1 | -2.6
COc1ccc(CNC(=O)Cn2nnc3ccccc3c2=O)cc1 | -9.1 | -25.7 | 24.4 | . | . | -4.0
O=C(CSc1ccccn1)Nc1ccc2c(c1)C(=O)c1ccccc1C2=O | 76.6* | -52.7 | 9.3 | 0.0 | -25.2 | 71.9*
COc1cc(/C=C2/SC(=S)N(CC3CCCO3)C2=O)ccc1O (stereo not drawn) | 72.2* | 29.2 | 8.9 | -1.0 | 7.2 | 13.1
COc1cc(C(=S)N2CCCC2)cc(Cl)c1OCC(=O)Nc1ccc(C)cc1C | -11.4 | -5.7 | 14.8 | -6.0 | 8.8 | 19.0
Cc1nn(C(=O)Cn2cc([N+](=O)[O-])cn2)c(C)c1Cl | -20.8 | -12.3 | 1.8 | 0.0 | 1.8 | 1.2
COc1cccc(CNC(=O)CSCc2cnn(-c3ccccc3)c2-n2cccc2)c1OC | 72.3* | 0.5 | . | -1.0 | 0.9 | 0.3
